Results as given in ChEMBL document CHEMBL3227938, “Quantitative structure-activity relationships for biguanides, carbamimidates, and bisbiguanides as inhibitors of Streptococcus mutans No. 6715” (J Med Chem, 1979).

test system: Streptococcus mutans; experiment: Antimicrobial activity against Streptococcus mutans 6715 after 48 hrs by spectrophotometry; format: functional
In short: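 Trypticase soy broth with sucrose and the salt of the test agent dosed from ethanol, inoculated with a 24-h S. mutans 6715 culture. Incubated anaerobically at 37 °C. Growth measured spectrophotometrically at 48 h. Each dilution tested in sets of five tubes.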

Compound | log(1/MIC)
CCCCCCCCCCOC(=N)NC(=N)Nc1ccc(Cl)cc1 | 5.05
CCCCOC(=N)NC(=N)Nc1ccc(Cl)cc1 | 4
CCOC(=N)NC(=N)Nc1ccc(Cl)cc1 | 3.7
CCCCCS(=O)(=O)c1ccc(NC(=N)NC(=N)NCCCCCCNC(=N)NC(=N)Nc2ccc(S(=O)(=O)CCCCC)cc2)cc1 | 5.4
CCCCCCCCOC(=N)NC(=N)Nc1ccc(Cl)cc1 | 5.3
N=C(NCCCCCCNC(=N)NC(=N)NC12CC3CC(CC(C3)C1)C2)NC(=N)NC12CC3CC(CC(C3)C1)C2 | 5
CCCCC(CC)CNC(=N)NC(=N)NCCCCCCNC(=N)NC(=N)NCC(CC)CCCC (stereo not drawn) [ALEXIDINE] | 5.1
N=C(NCCCCCCNC(=N)NC(=N)Nc1ccc(Cl)cc1)NC(=N)Nc1ccc(Cl)cc1 [CHLORHEXIDINE] | 5.22
CC(C)OC(=N)NC(=N)Nc1ccc(Cl)cc1 | 3.3
CCCCCSc1ccc(NC(=N)NC(=N)NCCCCCCNC(=N)NC(=N)Nc2ccc(SCCCCC)cc2)cc1 | 5.3
CCCCC(CC)CNC(=N)NC(=N)Nc1ccc(C)cc1 (stereo not drawn) | 5.22
CCCCCCCCCCCCNC(=N)NC(=N)Nc1ccc(Cl)cc1 | 4.7
N=C(NCCCCCCNC(=N)NC(=N)Nc1cccc(C(F)(F)F)c1)NC(=N)Nc1cccc(C(F)(F)F)c1 | 5.22
CCNC(=N)NC(=N)Nc1ccc(Cl)cc1 | 3
CCCNC(=N)NC(=N)Nc1ccc(Cl)cc1 | 3
CNC(=N)NC(=N)Nc1ccc(Cl)cc1 | 3
CCCCS(=O)(=O)c1ccc(NC(=N)NC(=N)NCCCCCCNC(=N)NC(=N)Nc2ccc(S(=O)(=O)CCCC)cc2)cc1 | 4.52
CSc1ccc(NC(=N)NC(=N)NCCCCCCNC(=N)NC(=N)Nc2ccc(SC)cc2)cc1 | 5.4
CCCCCCCCNC(=N)NC(=N)Nc1ccc(Cl)cc1 | 5.22

Other lines, results leading:

log(1/MIC) | Compound
3.7 | CCCS(=O)(=O)c1ccc(NC(=N)NC(=N)NCCCCCCNC(=N)NC(=N)Nc2ccc(S(=O)(=O)CCC)cc2)cc1
5 | CCCCCCCCCCNC(=N)NC(=N)Nc1ccc(Cl)cc1
5 | CCCCCC/N=C(N)/N=C(\N)Nc1ccc(Cl)cc1
5.15 | CCCCCCCCCCNC(=N)NC(=N)Nc1ccccc1
5.4 | CCCCCCS(=O)(=O)c1ccc(NC(=N)NC(=N)NCCCCCCNC(=N)NC(=N)Nc2ccc(S(=O)(=O)CCCCCC)cc2)cc1
5.7 | CCSc1ccc(NC(=N)NC(=N)NCCCCCCNC(=N)NC(=N)Nc2ccc(SCC)cc2)cc1
5.4 | CCCCC(CC)CNC(=N)NC(=N)Nc1ccc(Cl)cc1 (stereo not drawn)
5.3 | CCCCCCCCNC(=N)NC(=N)Nc1cccc(C(F)(F)F)c1
5.3 | CCCCCCCCNC(=N)NC(=N)Nc1ccc(C)cc1
4.96 | CCCCCCNC(=N)NC(=N)Nc1cccc(C(F)(F)F)c1
5 | CCCCCCCCNC(=N)NC(=N)Nc1ccc(OC)cc1
4 | CCCCNC(=N)NC(=N)Nc1ccc(Cl)cc1
5.22 | CCCSc1ccc(NC(=N)NC(=N)NCCCCCCNC(=N)NC(=N)Nc2ccc(SCCC)cc2)cc1
5.4 | N=C(NCCCCCCNC(=N)NC(=N)NC1CCCCC1)NC(=N)NC1CCCCC1
5 | CCCCCCOC(=N)NC(=N)Nc1ccc(Cl)cc1
5.04 | CCCCCCCCNC(=N)NC(=N)Nc1ccccc1
5.52 | CCCCSc1ccc(NC(=N)NC(=N)NCCCCCCNC(=N)NC(=N)Nc2ccc(SCCCC)cc2)cc1
3 | CC(C)NC(=N)NC(=N)Nc1ccc(Cl)cc1 [PROGUANIL]

test system: Streptococcus mutans; experiment: Antimicrobial activity against Streptococcus mutans 6715 after 24 hrs by spectrophotometry; format: functional
In short: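 Inoculated with a 24-h S. mutans 6715 culture and incubated anaerobically at 37 °C. Growth read spectrophotometrically. Dilution series run in sets of five tubes. MIC is the lowest drug level with readings above 60% T at 24 h. Repeat determinations agreed.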

Compound | log(1/MIC)
CCCCCCCCCCOC(=N)NC(=N)Nc1ccc(Cl)cc1 | 5.05
CCCCOC(=N)NC(=N)Nc1ccc(Cl)cc1 | 4.15
CCOC(=N)NC(=N)Nc1ccc(Cl)cc1 | 3.7
CCCCCS(=O)(=O)c1ccc(NC(=N)NC(=N)NCCCCCCNC(=N)NC(=N)Nc2ccc(S(=O)(=O)CCCCC)cc2)cc1 | 5.52
CCCCCCCCOC(=N)NC(=N)Nc1ccc(Cl)cc1 | 5.52
N=C(NCCCCCCNC(=N)NC(=N)NC12CC3CC(CC(C3)C1)C2)NC(=N)NC12CC3CC(CC(C3)C1)C2 | 5
CCCCC(CC)CNC(=N)NC(=N)NCCCCCCNC(=N)NC(=N)NCC(CC)CCCC (stereo not drawn) [ALEXIDINE] | 5.15
N=C(NCCCCCCNC(=N)NC(=N)Nc1ccc(Cl)cc1)NC(=N)Nc1ccc(Cl)cc1 [CHLORHEXIDINE] | 5.3
CC(C)OC(=N)NC(=N)Nc1ccc(Cl)cc1 | 3.3
CCCCCSc1ccc(NC(=N)NC(=N)NCCCCCCNC(=N)NC(=N)Nc2ccc(SCCCCC)cc2)cc1 | 5.52
CCCCC(CC)CNC(=N)NC(=N)Nc1ccc(C)cc1 (stereo not drawn) | 5.22
CCCCCCCCCCCCNC(=N)NC(=N)Nc1ccc(Cl)cc1 | 5
N=C(NCCCCCCNC(=N)NC(=N)Nc1cccc(C(F)(F)F)c1)NC(=N)Nc1cccc(C(F)(F)F)c1 | 5.52
CCNC(=N)NC(=N)Nc1ccc(Cl)cc1 | 3.04
CCCNC(=N)NC(=N)Nc1ccc(Cl)cc1 | 3.04
CNC(=N)NC(=N)Nc1ccc(Cl)cc1 | 3
CCCCS(=O)(=O)c1ccc(NC(=N)NC(=N)NCCCCCCNC(=N)NC(=N)Nc2ccc(S(=O)(=O)CCCC)cc2)cc1 | 4.7
CSc1ccc(NC(=N)NC(=N)NCCCCCCNC(=N)NC(=N)Nc2ccc(SC)cc2)cc1 | 5.4
CCCCCCCCNC(=N)NC(=N)Nc1ccc(Cl)cc1 | 5.22

Now from value to compound:

log(1/MIC) | Compound
3.7 | CCCS(=O)(=O)c1ccc(NC(=N)NC(=N)NCCCCCCNC(=N)NC(=N)Nc2ccc(S(=O)(=O)CCC)cc2)cc1
5.1 | CCCCCCCCCCNC(=N)NC(=N)Nc1ccc(Cl)cc1
5 | CCCCCC/N=C(N)/N=C(\N)Nc1ccc(Cl)cc1
5.3 | CCCCCCCCCCNC(=N)NC(=N)Nc1ccccc1
5.4 | CCCCCCS(=O)(=O)c1ccc(NC(=N)NC(=N)NCCCCCCNC(=N)NC(=N)Nc2ccc(S(=O)(=O)CCCCCC)cc2)cc1
5.7 | CCSc1ccc(NC(=N)NC(=N)NCCCCCCNC(=N)NC(=N)Nc2ccc(SCC)cc2)cc1
5.4 | CCCCC(CC)CNC(=N)NC(=N)Nc1ccc(Cl)cc1 (stereo not drawn)
5.3 | CCCCCCCCNC(=N)NC(=N)Nc1cccc(C(F)(F)F)c1
5.4 | CCCCCCCCNC(=N)NC(=N)Nc1ccc(C)cc1
5 | CCCCCCNC(=N)NC(=N)Nc1cccc(C(F)(F)F)c1
5.22 | CCCCCCCCNC(=N)NC(=N)Nc1ccc(OC)cc1
4 | CCCCNC(=N)NC(=N)Nc1ccc(Cl)cc1
5.3 | CCCSc1ccc(NC(=N)NC(=N)NCCCCCCNC(=N)NC(=N)Nc2ccc(SCCC)cc2)cc1
5.4 | N=C(NCCCCCCNC(=N)NC(=N)NC1CCCCC1)NC(=N)NC1CCCCC1
5.1 | CCCCCCOC(=N)NC(=N)Nc1ccc(Cl)cc1
5.22 | CCCCCCCCNC(=N)NC(=N)Nc1ccccc1
5.7 | CCCCSc1ccc(NC(=N)NC(=N)NCCCCCCNC(=N)NC(=N)Nc2ccc(SCCCC)cc2)cc1
3.04 | CC(C)NC(=N)NC(=N)Nc1ccc(Cl)cc1 [PROGUANIL]

test system: not listed separately; experiment: Dissociation constant, pKa of the compound in 3:1 water:ethanol at 1 x 10 '-3 M; format: physicochemical
In short: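 pKa measured in duplicate by potentiometric titration in 3:1 water–ethanol at 10⁻³. pH recorded after each titrant addition, and pKa calculated by the Albert–Serjeant method.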

pKa at 1000 µM | Compound
9.36 | CCOC(=N)NC(=N)Nc1ccc(Cl)cc1
9.35 | CC(C)OC(=N)NC(=N)Nc1ccc(Cl)cc1
10.8 | CCNC(=N)NC(=N)Nc1ccc(Cl)cc1
10.8 | CCCNC(=N)NC(=N)Nc1ccc(Cl)cc1
10.8 | CCCCNC(=N)NC(=N)Nc1ccc(Cl)cc1
10.6 | CNC(=N)NC(=N)Nc1ccc(Cl)cc1

Compound | pKa at 1000 µM
N=C(NCCCCCCNC(=N)NC(=N)Nc1ccc(Cl)cc1)NC(=N)Nc1ccc(Cl)cc1 [CHLORHEXIDINE] | 10.8

test system: not listed separately; experiment: Octanol-phosphate buffer partition coefficient, log P of the compound at pH 11.5; format: physicochemical
In short: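 Compound partitioned between 0.05 M phosphate buffer (pH 11.5) and octanol, each pre-saturated with the other. Gentle shaking for 90 min at 25 ± 5 °C. Phase ratio and sample amount set so the buffer-layer absorbance fell between 0.2 and 0.9 (1-cm cell, buffer blank). Free-base P was corrected for degree of ionization using pKa.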

Compound | logD
CCCCCCCCCCOC(=N)NC(=N)Nc1ccc(Cl)cc1 | 6.32
CCCCOC(=N)NC(=N)Nc1ccc(Cl)cc1 | 3.32
CCOC(=N)NC(=N)Nc1ccc(Cl)cc1 | 2.32
CCCCCS(=O)(=O)c1ccc(NC(=N)NC(=N)NCCCCCCNC(=N)NC(=N)Nc2ccc(S(=O)(=O)CCCCC)cc2)cc1 | 4.1
CCCCCCCCOC(=N)NC(=N)Nc1ccc(Cl)cc1 | 5.32
N=C(NCCCCCCNC(=N)NC(=N)NC12CC3CC(CC(C3)C1)C2)NC(=N)NC12CC3CC(CC(C3)C1)C2 | 6.04
CCCCC(CC)CNC(=N)NC(=N)NCCCCCCNC(=N)NC(=N)NCC(CC)CCCC (stereo not drawn) [ALEXIDINE] | 7.04
N=C(NCCCCCCNC(=N)NC(=N)Nc1ccc(Cl)cc1)NC(=N)Nc1ccc(Cl)cc1 [CHLORHEXIDINE] | 4.78
CC(C)OC(=N)NC(=N)Nc1ccc(Cl)cc1 | 2.64
CCCCCSc1ccc(NC(=N)NC(=N)NCCCCCCNC(=N)NC(=N)Nc2ccc(SCCCCC)cc2)cc1 | 8.58
CCCCC(CC)CNC(=N)NC(=N)Nc1ccc(C)cc1 (stereo not drawn) | 4.73
CCCCCCCCCCCCNC(=N)NC(=N)Nc1ccc(Cl)cc1 | 7.13
N=C(NCCCCCCNC(=N)NC(=N)Nc1cccc(C(F)(F)F)c1)NC(=N)Nc1cccc(C(F)(F)F)c1 | 5.12
CCNC(=N)NC(=N)Nc1ccc(Cl)cc1 | 2.14
CCCNC(=N)NC(=N)Nc1ccc(Cl)cc1 | 2.63
CNC(=N)NC(=N)Nc1ccc(Cl)cc1 | 1.58
CCCCS(=O)(=O)c1ccc(NC(=N)NC(=N)NCCCCCCNC(=N)NC(=N)Nc2ccc(S(=O)(=O)CCCC)cc2)cc1 | 3.1
CSc1ccc(NC(=N)NC(=N)NCCCCCCNC(=N)NC(=N)Nc2ccc(SC)cc2)cc1 | 4.58
CCCCCCCCNC(=N)NC(=N)Nc1ccc(Cl)cc1 | 5.13

Continued, values first:

logD | Compound
2.1 | CCCS(=O)(=O)c1ccc(NC(=N)NC(=N)NCCCCCCNC(=N)NC(=N)Nc2ccc(S(=O)(=O)CCC)cc2)cc1
6.13 | CCCCCCCCCCNC(=N)NC(=N)Nc1ccc(Cl)cc1
3.13 | CCCCCC/N=C(N)/N=C(\N)Nc1ccc(Cl)cc1
5.43 | CCCCCCCCCCNC(=N)NC(=N)Nc1ccccc1
5.1 | CCCCCCS(=O)(=O)c1ccc(NC(=N)NC(=N)NCCCCCCNC(=N)NC(=N)Nc2ccc(S(=O)(=O)CCCCCC)cc2)cc1
5.58 | CCSc1ccc(NC(=N)NC(=N)NCCCCCCNC(=N)NC(=N)Nc2ccc(SCC)cc2)cc1
4.93 | CCCCC(CC)CNC(=N)NC(=N)Nc1ccc(Cl)cc1 (stereo not drawn)
5.31 | CCCCCCCCNC(=N)NC(=N)Nc1cccc(C(F)(F)F)c1
4.93 | CCCCCCCCNC(=N)NC(=N)Nc1ccc(C)cc1
4.31 | CCCCCCNC(=N)NC(=N)Nc1cccc(C(F)(F)F)c1
4.41 | CCCCCCCCNC(=N)NC(=N)Nc1ccc(OC)cc1
3.13 | CCCCNC(=N)NC(=N)Nc1ccc(Cl)cc1
6.58 | CCCSc1ccc(NC(=N)NC(=N)NCCCCCCNC(=N)NC(=N)Nc2ccc(SCCC)cc2)cc1
4.46 | N=C(NCCCCCCNC(=N)NC(=N)NC1CCCCC1)NC(=N)NC1CCCCC1
4.32 | CCCCCCOC(=N)NC(=N)Nc1ccc(Cl)cc1
4.43 | CCCCCCCCNC(=N)NC(=N)Nc1ccccc1
7.58 | CCCCSc1ccc(NC(=N)NC(=N)NCCCCCCNC(=N)NC(=N)Nc2ccc(SCCCC)cc2)cc1
2.43 | CC(C)NC(=N)NC(=N)Nc1ccc(Cl)cc1 [PROGUANIL]
